An excerpt weighted towards active compounds, which were near 3% of everything screened.
CendR NRP1 mod – alters CendR peptide binding to human NRP-1. O14786. actives 0.85% (n = 360,000). FAM-RPARPAR peptide binding to NRP-1, fluorescence polarization. inhibition, % at 25 µM. AID 602438;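 active = inhibition or corrected inhibition above about 18%, plus a signal ratio from 0.5 to 1.5, limit read from the data, passing the limit was not always enough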
Tn7 DDE FP – disrupts Tn7 cyclic peptide binding to fibrin D-Dimer-E complex | P02675 | FP displacement of FITC-Tn7 peptide from fibrin DD(E); 0% = median of compound wells per plate | inhibition, % at 8.3 µM | actives 0.13% (n = 370,000) | AID 720508;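 active = inhibition above the mean of compounds falling within the control limits plus 3 SD of them, cut at about 14% in these data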
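Assay system: human fibrin DD(E). Input: DD(E) 2 µM final. Medium: Tris buffer with calcium and detergent, pH 7.8. Compound dosing: single point at 8.3 µM. Timing: 10 min plus 3 h, room temperature. Technique: fluorescence polarization of the labelled Tn7 tracer. Read-out: percent inhibition. Replicates: singlicate testing.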
PLC-gamma1 inh – blocks human PLC-gamma1 enzyme activity; P19174; purified PLC-gamma1, fluorogenic substrate, fluorescence; inhibition, % at 12.2 µM; actives 0.84% (n = 370,000); in the data active = inhibition above about 9.5%
Tn6 DDE FP – inhibitors of Tn6 peptide binding to human fibrin DD(E); inhibition, % at 8.3 µM; P02675; Fibrin DD(E) TRITC-Tn6 fluorescence polarization displacement; actives 0.21% (n = 370,000);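 active = inhibition above a per-campaign cutoff: mean of compounds within control limits plus 3 SD, cut at about 15% in these data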
proKLK7 act – activates the human kallikrein-7 zymogen; P49862; purified proKLK7, EDANS-DABCYL substrate fluorescence; 100% is mature enzyme control, 0% vehicle; activation, % at 7 µM; actives 0.9% (n = 370,000);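 active = activation above the mean of all tested compounds plus 3 SD, computed per campaign excluding outliers beyond control limits, cut at about 13% in these data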
PLC-beta3 inh – inhibitors of human phospholipase C beta3; Purified PLC-beta3, fluorogenic substrate, fluorescence; inhibition, % at 12.2 µM; actives 0.18% (n = 370,000); AID 720704; in the data active = inhibition above about 11%
Target sequence (Q01970 whole entry, looked up): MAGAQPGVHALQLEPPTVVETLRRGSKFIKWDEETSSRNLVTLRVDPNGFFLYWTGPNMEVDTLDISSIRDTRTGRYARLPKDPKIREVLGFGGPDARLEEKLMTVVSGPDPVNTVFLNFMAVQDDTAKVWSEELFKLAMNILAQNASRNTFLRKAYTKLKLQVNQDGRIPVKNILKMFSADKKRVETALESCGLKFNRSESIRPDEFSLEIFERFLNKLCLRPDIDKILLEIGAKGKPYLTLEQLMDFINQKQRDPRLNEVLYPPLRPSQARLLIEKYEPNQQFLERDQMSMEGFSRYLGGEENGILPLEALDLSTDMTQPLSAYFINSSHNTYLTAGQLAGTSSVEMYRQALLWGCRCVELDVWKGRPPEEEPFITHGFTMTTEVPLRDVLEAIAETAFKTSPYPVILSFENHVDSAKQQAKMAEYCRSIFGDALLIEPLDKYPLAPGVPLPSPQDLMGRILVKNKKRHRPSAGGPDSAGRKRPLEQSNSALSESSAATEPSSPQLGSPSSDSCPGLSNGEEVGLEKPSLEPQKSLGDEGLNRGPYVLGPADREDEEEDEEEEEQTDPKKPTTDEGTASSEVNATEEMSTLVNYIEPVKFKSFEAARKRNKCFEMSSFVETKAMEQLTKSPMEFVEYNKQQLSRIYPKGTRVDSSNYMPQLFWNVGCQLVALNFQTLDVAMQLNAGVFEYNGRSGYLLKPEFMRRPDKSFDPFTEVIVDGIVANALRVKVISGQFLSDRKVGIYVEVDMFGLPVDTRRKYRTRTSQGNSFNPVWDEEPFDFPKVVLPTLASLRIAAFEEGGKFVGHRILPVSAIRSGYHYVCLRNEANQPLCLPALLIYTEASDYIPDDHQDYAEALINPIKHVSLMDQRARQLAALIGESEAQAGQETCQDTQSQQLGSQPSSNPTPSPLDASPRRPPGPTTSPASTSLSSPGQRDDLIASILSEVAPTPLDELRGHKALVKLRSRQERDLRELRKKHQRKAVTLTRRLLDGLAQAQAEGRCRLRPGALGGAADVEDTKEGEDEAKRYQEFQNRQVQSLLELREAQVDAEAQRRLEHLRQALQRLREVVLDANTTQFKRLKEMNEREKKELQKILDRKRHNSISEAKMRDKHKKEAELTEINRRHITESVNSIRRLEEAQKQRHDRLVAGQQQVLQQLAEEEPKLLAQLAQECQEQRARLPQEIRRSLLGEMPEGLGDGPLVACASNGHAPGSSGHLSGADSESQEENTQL
A number is an active result; n = inactive; x = no result shown.

SMILES	CendR NRP1 mod	Tn7 DDE FP	PLC-gamma1 inh	Tn6 DDE FP	proKLK7 act	PLC-beta3 inh
CCN(C[C@H]1N[C@@](CC)(C(=O)OC)[C@H]2C(=O)N(C)C(=O)[C@@H]12)S(=O)(=O)c1ccc(OC)cc1	28	n	n	n	n	n
O=C(COC(=O)CCc1nc2ccccc2s1)Nc1ccc(S(=O)(=O)N2CCOCC2)cc1	n	n	n	n	n	n
COC(=O)[C@@]12CCCCC=C1N(CCc1ccc(Cl)cc1)C(=O)[C@H]2CC(=O)NCC1CCCCC1	x	n	n	n	n	n
Nc1cc(Cl)ccc1C(=O)OCC(=O)NC1CCS(=O)(=O)C1 (stereo unspecified)	n	n	n	n	n	n
Cc1cc(C(=O)N/N=C/c2cc(Br)cc(Br)c2OC(=O)c2cccc(F)c2)n[nH]1	20	n	n	n	n	n
O=C1CC/C=C\C[C@@H](CC(=O)N(CCO)Cc2ccccc2)C(=O)N[C@H](Cc2ccccc2)CO1	n	n	n	n	n	n
O=C(c1ccc(F)cc1F)N1CCC(Oc2cccnc2)CC1	x	n	n	n	n	n
COc1ccc(/C=N/NC(=O)c2ccccc2Cl)cc1CSc1nc2ccccc2s1	31	n	n	n	n	n
COc1ccc(Oc2c(Cl)cnn(-c3ccc(C(C)C)c(C)c3)c2=O)cc1	x	n	n	n	x	n
O=C(N/N=C/c1cc(Br)c(Br)o1)c1cccnc1	31.2	n	n	n	n	n
CN(Cc1ccc2c(c1)CCCN2C)C(=O)[C@H]1O[C@@H](n2ccc(=O)[nH]c2=O)[C@H](O)[C@@H]1O	27	n	n	n	n	n
Cc1cccc(C(=O)N2CCC(=O)N(C(COCc3ccccc3)Cc3ccccc3)CC2)c1 (stereo unspecified)	n	n	15	n	n	n
COc1ccccc1NC(=S)N(Cc1ccc(Cl)cc1)CC1CCC(C(=O)O)CC1 (stereo unspecified)	28	n	n	n	n	n
CCOc1ccc(CCNC(=O)C2(c3ccccc3)CC2)cc1OCC	20	n	n	n	n	n
Cc1cc(C)c(S(=O)(=O)c2cccc(Cl)c2)c(Cl)n1	33	n	n	n	n	n
O[C@@H]1[C@@H](O)[C@H](n2c3ccc(Cl)cc3c3ccc4c5cc(Cl)ccc5[nH]c4c32)OC[C@H]1O	x	n	n	n	n	n
Cc1ccccc1CN1CCCCC(NC(=O)C2CCC2)C1=O (stereo unspecified)	x	n	n	n	n	n
O=C(C1CCC1)N1CCc2cc(S(=O)(=O)N3CCCC3)ccc21	x	n	n	n	n	n
COc1ccc(CNC(=O)Cn2ccc(NC(=O)OCc3ccccc3)nc2=O)cc1	38	n	n	n	n	n
CCOC(=O)c1ccc(N2CCN(C(=O)c3ccccc3)CC2)c(NC(=O)c2ccco2)c1	31	n	n	n	n	n
CC1(c2nnnn2-c2ccc3ccccc3c2)CSCC(=O)N1C1CC1 (stereo unspecified)	x	n	n	n	n	n
C=CCn1c(SCC(=O)OC(C)C)nnc1-c1ccc(C)cc1	x	n	n	n	n	n
O=C(Nc1ccc(S(=O)(=O)N2CCCC2)cc1)c1ccccc1	n	n	n	n	n	n
COc1ccc(NC(=O)CN2CCN(c3c(C)cc(C)cc3C)CC2)cc1	37	n	n	n	n	n
CCOC(=O)CNC(=O)/C=C/c1ccc2c(c1)OCO2	n	n	n	n	n	n
SMILES	CendR NRP1 mod	Tn7 DDE FP	PLC-gamma1 inh	Tn6 DDE FP	proKLK7 act	PLC-beta3 inh
Cc1ccc(C)c(OCC(=O)N/N=C\c2cccn2C)c1	35	n	n	n	n	n
O=C(O)c1cccc2c1Cc1cc(Cl)ccc1-2	25	n	n	n	n	n
O=C(O)/C(=C\c1ccccc1)c1ccc2ccccc2c1	21	n	n	n	n	n
CC(COc1ccc(C#N)c(F)c1)CN1CCC(C(O)(c2ccccc2)c2ccccc2)CC1 (stereo unspecified)	x	n	n	n	n	n
O=C(NCCS(=O)(=O)N1CCN(c2ccccc2)CC1)c1cccs1	n	n	n	n	n	n
COc1ccc(CNCC#Cc2ccccc2)c(OC)c1	x	n	n	n	n	n
CN1CCN(C2=C(Cl)C(=O)c3ccccc3C2=O)CC1	35.8	n	n	n	n	n
COC(=O)c1c(NC(=O)CN(c2ccccc2)S(C)(=O)=O)sc2c1CCCC2	27	n	n	n	n	n
CCC(C(=O)NC1CC(C)(C)NC(C)(C)C1)c1ccccc1 (stereo unspecified)	n	n	n	n	n	n
CCCn1nc(C(=O)Nc2cc(OCC)c(N3CCOCC3)cc2OCC)c2ccccc2c1=O	22	n	n	n	n	n
O=c1c(-c2ccc(O)cc2)coc2c([C@@H]3O[C@H](CO)[C@@H](O)[C@H](O)[C@H]3O)c(O)ccc12	24	n	n	n	n	n
COc1ccc(OCC(=O)O/N=C(\N)Cc2ccc(Cl)cc2Cl)cc1	46	n	n	n	n	n
O=C(Nc1ccc(Cl)cc1Cl)OC1CCC12CCC(c1ccccc1)CC2 (stereo unspecified)	x	n	n	n	x	n
CC1CC2(CCCCC2)Nc2ccc3ccccc3c21 (stereo unspecified)	n	n	n	n	n	n
NC(=O)CC(NC(=O)OCc1ccccc1)C(=O)O (stereo unspecified)	31	n	n	n	n	n
O=C(CCCC(=O)OCC(=O)c1cccs1)Nc1ccc(Oc2ccccc2)cc1	23	n	n	n	n	n
CCC[C@H]1[C@@H](OC(=O)N2CCN(c3ccccc3)CC2)CC[C@@]23CCCN2C(=O)CCC[C@@H]13	x	n	n	n	x	n
O=C(O)c1cc(N2N=C(C(F)(F)F)/C(=C/C=C/c3ccco3)C2=O)ccc1Cl	n	n	63	n	n	n
NC(N)=NCCC[C@H](NC(=O)OCc1ccccc1)C(=O)O	27	n	n	n	n	n
CN1C2=NC(c3ccccc3)CC(=O)N2/C(=C\c2ccccc2)C1c1ccccc1C(F)(F)F (stereo unspecified)	x	n	n	n	x	n
CC1CCN(C(=S)NC(=O)c2ccccc2)CC1	n	n	n	n	n	n
O=C1CC/C=C\C[C@@H](CC(=O)N(CCO)Cc2ccccc2)C(=O)NCCO1	26	n	n	n	n	n
CCCCc1ccc(CC(=O)O)cc1	n	n	n	n	n	n
CN(Cc1ccccc1)C(=O)OCc1cn(Cc2ccc(F)cc2)nn1	x	n	n	n	n	n
Cc1ccc(Cl)cc1NC(=O)COC(=O)CN1C(=O)C2CCCCC2C1=O (stereo unspecified)	26.2	n	n	n	n	n
COc1ccc(-n2c(COc3ccccc3)nnc2SCC(=O)Nc2ccc3c(c2)OCCO3)cc1	x	n	n	n	n	n

Screening data (PubChem)
